Active and inactive are the calls of the source.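 Rule for the calls, unless noted: active = viability at or below 30% in both replicate assays; inconclusive = viability at or below 30% in just one of the two assays; inactive = the rest.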
Legend:
[1] = Her2 expression decrease, cell viability multiplex – SKBR3 breast tumor cells, AlphaScreen, ATP viability, primary screen (AID 461;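 active = Her2 level under about 52% in both replicate screens, with viability over 70% of control, limit read from the data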;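 for Her2 level: lower value means less Her2 protein in the cells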;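 for viability: percent of carrier control wells set as 100% viability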); settings: SKBR3 Her2 protein level, 18-24 h, measured here: SKBR3 viability, ATP luminescence, at 10 µM
[2] = molecular target: Receptor tyrosine-protein kinase erbB-2 (Homo sapiens) (UniProt P04626); experiment: as above; settings: 18-24 h, at 10 µM, stronger effect = lower value
Receptor tyrosine-protein kinase erbB-2 (Homo sapiens), sequence (P04626 whole entry, looked up): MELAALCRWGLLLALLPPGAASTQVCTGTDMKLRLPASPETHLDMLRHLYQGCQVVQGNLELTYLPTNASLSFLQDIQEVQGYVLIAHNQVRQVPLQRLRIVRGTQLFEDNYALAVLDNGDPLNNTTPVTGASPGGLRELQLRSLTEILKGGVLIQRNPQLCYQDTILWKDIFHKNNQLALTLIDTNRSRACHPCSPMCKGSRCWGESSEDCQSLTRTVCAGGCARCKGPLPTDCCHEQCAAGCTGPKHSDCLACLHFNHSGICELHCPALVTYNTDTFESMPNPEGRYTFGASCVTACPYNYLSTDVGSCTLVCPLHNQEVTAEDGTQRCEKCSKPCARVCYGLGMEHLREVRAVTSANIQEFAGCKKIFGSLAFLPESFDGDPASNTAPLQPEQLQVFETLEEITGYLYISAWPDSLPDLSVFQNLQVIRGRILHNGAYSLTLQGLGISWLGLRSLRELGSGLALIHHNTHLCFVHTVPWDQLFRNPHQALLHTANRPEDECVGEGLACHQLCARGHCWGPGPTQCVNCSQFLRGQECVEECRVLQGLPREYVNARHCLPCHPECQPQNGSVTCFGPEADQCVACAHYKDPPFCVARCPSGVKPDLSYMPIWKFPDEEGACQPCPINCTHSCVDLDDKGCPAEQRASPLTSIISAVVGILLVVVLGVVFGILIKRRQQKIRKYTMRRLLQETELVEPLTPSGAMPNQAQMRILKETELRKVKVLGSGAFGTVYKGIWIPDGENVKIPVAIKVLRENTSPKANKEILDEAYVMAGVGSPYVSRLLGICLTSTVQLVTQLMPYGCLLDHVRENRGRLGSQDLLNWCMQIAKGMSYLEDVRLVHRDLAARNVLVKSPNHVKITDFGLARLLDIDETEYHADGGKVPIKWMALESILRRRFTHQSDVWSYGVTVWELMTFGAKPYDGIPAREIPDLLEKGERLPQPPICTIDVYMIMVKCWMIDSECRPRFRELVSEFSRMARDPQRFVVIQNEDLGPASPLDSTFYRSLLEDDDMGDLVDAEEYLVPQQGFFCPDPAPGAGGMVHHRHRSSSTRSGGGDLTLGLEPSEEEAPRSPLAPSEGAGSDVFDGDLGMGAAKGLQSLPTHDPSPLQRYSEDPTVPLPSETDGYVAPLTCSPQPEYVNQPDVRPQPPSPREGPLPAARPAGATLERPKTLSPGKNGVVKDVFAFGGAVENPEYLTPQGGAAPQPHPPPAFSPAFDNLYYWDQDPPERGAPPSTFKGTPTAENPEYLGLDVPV

[3] = reduced viability of SK-BR-3 breast cancer cells – cell-based, 24 h, human, pilot screen (AID 572;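 active = viability at or below 10% of carrier control in both of two separate runs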;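 note: compound exposure lasted between 18 and 24 h rather than exactly 24 h; 100% = carrier-treated control wells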); settings: SK-BR-3 viability, CellTiter-Glo luminescence, at 10 µM, stronger effect = lower value
[4] = HUVEC growth inhibition – cell-based, human, primary screen (AID 575); settings: HUVEC proliferation, CellTiter-Glo luminescence, 72 h; at 10 µM; stronger effect = lower value;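 note: 100% = median of untreated cell wells with 0.1% DMSO on each plate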
In short: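 Test system – primary HUVEC, no more than 12 passages · Dosing – one dose, 10 µM final, 0.1% DMSO · Times – 72 h treatment at 37 °C · Measured by – ATP-based CellTiter-Glo luminescent read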

[5] = H69AR cell proliferation blockers – human, duplicate replicates, primary screen (AID 580;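 active = viability at or under a set limit in both replicates, limit being median viability minus 3 SD, cut at about 48% in these data, passing the limit was not always enough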;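 note: 100% = mean luminescence of untreated wells and 0% = no signal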); settings: H69AR lung tumor cells viability, ATP luminescence, 72 h; at 10 µM; stronger effect = lower value
[6] = MRP1 drug-resistance reversers in H69AR cells – cell-based, doxorubicin co-treatment, pilot screen (AID 601;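 active = viability loss from added drug above about 55%, and viability with drug at most 40%, in both replicates, limit read from the data, passing the limit was not always enough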); settings: CellTiter-Glo, 72 h, at 10 µM; for differential viability (reversal): stronger effect = higher value
[7] = yeast transport mutant growth inhibition pilot in 384-well plates, post-Golgi transport modulator project (AID 636; in the data active = inhibition above about 31%); settings: absorbance 615 nm, about 18 h, stronger effect = higher value
[8] = growth suppression of yeast trafficking mutant, preliminary HTS, modulators of trafficking downstream of Golgi apparatus project, 1536-format plate, OD 615 nm (AID 637; in the data active = inhibition above about 30%); settings: yeast transport mutant growth, absorbance 615 nm, 18 h; stronger effect = higher value
[9] = H69AR cells + 2 uM doxorubicin, measured here: viability with 2 uM doxorubicin, stronger effect = lower value
[10] = H69AR cells, compound alone cytotoxicity

Compound | viability [1] [%] | Her2 level [2] | viability [3] | viability [4] | viability [5] | differential viability (reversal) ([6]; H69AR cells + 2 uM doxorubicin) | viability [6, 9] [%] | viability [6, 10] [%] | inhibition [7] | inhibition [8]
CCC(=O)c1ccc(OCCN2CCOCC2)cc1 | 99.5 | 91.5% (inactive) | 99.5% (inactive) | 111% (inactive) | 109% (inactive) | 17% (inactive) | 92.1 | 109 | -5% (inactive) | -3.87% (inactive)
O=C(COc1ccccc1)NCC(c1cccs1)N1CCOCC1 (stereo not given) | 84 | 126% (inactive) | 84% (inactive) | 91.7% (inactive) | 97.7% (inactive) | 14.4% (inactive) | 83.4 | 97.7 | 1.2% (inactive) | -4.29% (inactive)
CCC1c2ccc(C)n2CCN1C(=O)Nc1ccccc1OC (stereo not given) | 89.5 | 69.5% (inactive) | 89.5% (inactive) | 97.7% (inactive) | 78.9% (inactive) | -10.8% (inactive) | 89.7 | 78.9 | -6.13% (inactive) | 4.59% (inactive)
Cc1cc(NC(=O)CCC(=O)N(c2cccnc2)C(C(=O)NC2CCCC2)c2ccccc2F)no1 (stereo not given) | 99 | 104% (inactive) | 99% (inactive) | 99.4% (inactive) | 93.3% (inactive) | 4.7% (inactive) | 88.6 | 93.3 | 3.2% (inactive) | -2.46% (inactive)
O=C(CSc1nnc(CNC(=O)c2c(F)cccc2Cl)o1)c1ccccc1 | 94.5 | 107% (inactive) | 94.5% (inactive) | 112% (inactive) | 92.1% (inactive) | -1.57% (inactive) | 93.7 | 92.1 | 0.38% (inactive) | -0.67% (inactive)
CCOC(=O)N1CCN(C(=O)CCc2c(C)nc3c(c(C)nn3-c3ccc(C)c(C)c3)c2C)CC1 | 92 | 88.5% (inactive) | 92% (inactive) | 82% (inactive) | 86.2% (inactive) | 6.21% (inactive) | 80 | 86.2 | -1.71% (inactive) | -7.64% (inactive)
CCN(CC)S(=O)(=O)c1ccc(N2CCCC2)c(C(=O)OCC(=O)/C(C#N)=C(\C)N)c1 | 91 | 92.5% (inactive) | 91% (inactive) | 66.7% (inactive) | 82.6% (inactive) | -11.1% (inactive) | 93.7 | 82.6 | -6.4% (inactive) | 1.97% (inactive)
Nc1nc(N2C(=O)C3CC=CCC3C2=O)nn1-c1ccccc1 (stereo not given) | 101 | 130% (inactive) | 101% (inactive) | 105% (inactive) | 98.7% (inactive) | 2.73% (inactive) | 96 | 98.7 | 1.3% (inactive) | -12.2% (inactive)
O=C(Nc1ccccc1)N(O)c1ccc(Cl)cc1 | 93 | 79% (inactive) | 93% (inactive) | 88.5% (inactive) | 89.7% (inactive) | 11.8% (inactive) | 77.9 | 89.7 | -2.11% (inactive) | -4.5% (inactive)
CC1C=CC(C)C(C(=O)O)C1C(=O)O (stereo not given) | 103 | 93% (inactive) | 103% (inactive) | 97.6% (inactive) | 93% (inactive) | -5.29% (inactive) | 98.3 | 93 | -0.65% (inactive) | -5.67% (inactive)
CCN(CC)CCN1C(=O)Cn2c(C)c(C)c3cccc1c32 | 108 | 92.5% (inactive) | 108% (inactive) | 95.7% (inactive) | 84.6% (inactive) | -1.94% (inactive) | 86.5 | 84.6 | -7.47% (inactive) | -1.75% (inactive)
COCCN1C(=O)c2oc3c(C)cc(C)cc3c(=O)c2C1c1cccc(O)c1 (stereo not given) | 101 | 89.5% (inactive) | 101% (inactive) | 102% (inactive) | 88.1% (inactive) | -2.81% (inactive) | 90.9 | 88.1 | -5.26% (inactive) | -3.23% (inactive)
O=C(N1CCN(Cc2ccccc2)CC1)C12CC3CC(CC(C3)C1)C2 | 83 | 98% (inactive) | 83% (inactive) | 80.4% (inactive) | 83.4% (inactive) | -5.52% (inactive) | 88.9 | 83.4 | -5.54% (inactive) | -0.67% (inactive)
O=C(NC1CCCCC1)N(Cc1ccccc1)Cc1ccco1 | 94.5 | 98% (inactive) | 94.5% (inactive) | 101% (inactive) | 100% (inactive) | 3.09% (inactive) | 97.3 | 100 | 0.54% (inactive) | -3.11% (inactive)
Cc1ccc(C)c(NC(=O)c2ccc3c(c2)N(Cc2ccc(F)cc2)C(=O)CS3=O)c1 (stereo not given) | 85.5 | 102% (inactive) | 85.5% (inactive) | 95.2% (inactive) | 97.1% (inactive) | 3.96% (inactive) | 93.1 | 97.1 | -1.6% (inactive) | -0.66% (inactive)
CC1CCN(C(=O)CSc2nnc(-c3ccc(S(=O)(=O)N4CCOCC4)cc3)n2C)CC1 | 108 | 109% (inactive) | 108% (inactive) | 93.7% (inactive) | 88.3% (inactive) | -4.8% (inactive) | 93.1 | 88.3 | -4.4% (inactive) | -2.62% (inactive)
